Assay results: ChEMBL document CHEMBL4725479, “Benzoxaboroles: New Potent Inhibitors of the Carbonic Anhydrases of the Pathogenic Bacterium Vibrio cholerae” (ACS Med Chem Lett, 2020)

What was measured:
[1] = Inhibition of Vibrio cholerae alpha carbonic anhydrase incubated for 30 mins prior to testing measured for 10 to 100 secs by phenol red-based stopped-flow CO2 hydration assay
Procedure, shortened: (§1)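 Stopped-flow CO2 hydrase assay on the α, β and γ isoforms of V. cholerae CA. KI values are the mean of 3 independent assays, with errors of ±5–10% of the reported values.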

[2] = Inhibition of Vibrio cholerae beta carbonic anhydrase incubated for 30 mins prior to testing measured for 10 to 100 secs by phenol red-based stopped-flow CO2 hydration assay; procedure, shortened: as §1
[3] = Inhibition of Vibrio cholerae gamma carbonic anhydrase incubated for 30 mins prior to testing measured for 10 to 100 secs by phenol red-based stopped-flow CO2 hydration assay; procedure, shortened: as §1

| Structure (SMILES) | Ki [1] [nM] | Ki [2] [nM] | Ki [3] [nM] |
| --- | --- | --- | --- |
| OB1OCc2ccc(NC(=S)Nc3ccccc3)cc21 | 1200 | 19100 | 834 |
| O=C(Nc1ccc(F)cc1)Nc1ccc2c(c1)B(O)OC2 | 48 | 28000 | 644 |
| O=[N+]([O-])c1ccc2c(c1)B(O)OC2 | 142 | 8870 | 818 |
| OB1OCc2ccc(NC(=S)Nc3ccc(F)cc3)cc21 | 112 | 6350 | 544 |
| COc1ccc(NC(=S)Nc2ccc3c(c2)B(O)OC3)cc1 | 165 | 2300 | 874 |
| OB1OCc2cc(F)ccc21 [TAVABOROLE] | 157 | 97300 | 841 |
| O=C(Nc1ccc2c(c1)B(O)OC2)Nc1c(Cl)cc(Cl)cc1Cl | 76 | 84500 | 895 |
| O=C(Nc1ccc(Cl)cc1)Nc1ccc2c(c1)B(O)OC2 | 56 | 19500 | 650 |
| OB1OCc2ccc(NC(=S)NCc3ccccc3)cc21 | 96 | 30400 | 3960 |
| Cc1cc(Cl)cc(CNC(=O)Nc2ccc3c(c2)B(O)OC3)c1 | 53 | 61300 | 718 |
| Nc1ccc2c(c1)B(O)OC2 | 165 | 21800 | 1170 |
| O=[N+]([O-])c1ccc(NC(=S)Nc2ccc3c(c2)B(O)OC3)cc1 | 80 | 933 | 687 |
| Cc1ccc(NC(=S)Nc2ccc3c(c2)B(O)OC3)cc1 | 109 | 2590 | 1760 |
| O=C(Nc1ccccc1)Nc1ccc2c(c1)B(O)OC2 | 117 | 56400 | 705 |
| OB1OCc2ccccc21 [BENZOXABOROLE] | 319 | 70300 | 2840 |
| OB1OCc2ccc(NC(=S)Nc3ccc(C(F)(F)F)cc3)cc21 | 72 | 1250 | 1920 |
| O=C(NCc1ccco1)Nc1ccc2c(c1)B(O)OC2 | 164 | 79900 | 1230 |
| O=C(Nc1ccc(C(F)(F)F)cc1)Nc1ccc2c(c1)B(O)OC2 | 46 | 55100 | 957 |
| CC(=O)c1ccc(NC(=O)Nc2ccc3c(c2)B(O)OC3)cc1 | 103 | 65100 | 1130 |
| OB1OCc2ccc(NC(=S)NCCc3ccccc3)cc21 | 102 | 18400 | 554 |
| O=C(NCc1ccccc1)Nc1ccc2c(c1)B(O)OC2 | 90 | 42100 | 1870 |
| COc1ccc(C)cc1NC(=O)Nc1ccc2c(c1)B(O)OC2 | 556 | 67300 | 410 |
| OB1OCc2ccc(NC(=S)NCc3ccco3)cc21 | 220 | 31900 | 2000 |
| OB1OCc2ccc(NC(=S)Nc3ccc4ccccc4c3)cc21 | 603 | 26000 | 2970 |
